The values that follow come from ChEMBL document CHEMBL3588803, “Design, synthesis and pharmacology of 1,1-bistrifluoromethylcarbinol derivatives as liver X receptor β-selective agonists” (Bioorg Med Chem Lett, 2015).

A short description of series [1]: Plasma concentration in CE-2 chow diet-fed golden Syrian hamster at 100 mg/kg, po after 2 hrs by HPLC-LC-MS/MS method. The class given is ADME, organism-based, Mesocricetus auratus. A digest of the protocol:
(§1)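 Hamsters on chow diet received a single oral dose of 100 mg/kg. Heparin plasma was drawn from a forearm vein at 0.5, 1, 2, 3, 4, 6, 8, 10 and 24 h after dosing. Concentrations of parent drug and its carboxylic acid metabolite were measured in plasma.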

A short description of series [2]: Plasma concentration in CE-2 chow diet-fed golden Syrian hamster at 100 mg/kg, po after 24 hrs by HPLC-LC-MS/MS method. In kind it is ADME, organism-based, Mesocricetus auratus. The essentials: as §1
Series [3] is described as follows: Plasma concentration in CE-2 chow diet-fed golden Syrian hamster assessed as 4-(4-(1,1,1,3,3,3-Hexafluoro-2-hydroxypropan-2-yl)-2,6-di-n-propylphenoxy)-butanoic acid level at 100 mg/kg, po after 1 hr by HPLC-LC-MS/MS method. In kind it is ADME, organism-based, Mesocricetus auratus. The settings on record: in vivo. A digest of the protocol:
as §1

The nature of series [4]: Plasma concentration in CE-2 chow diet-fed golden Syrian hamster assessed as 4-(4-(1,1,1,3,3,3-Hexafluoro-2-hydroxypropan-2-yl)-2,6-di-n-propylphenoxy)-butanoic acid level at 100 mg/kg, po after 6 hrs by HPLC-LC-MS/MS method. In kind it is ADME, organism-based, Mesocricetus auratus. The conditions noted are these: in vivo. The essentials:
as §1

A short description of series [5]: Cmax in CE-2 chow diet-fed golden Syrian hamster at 100 mg/kg, po after 6 hrs by HPLC-LC-MS/MS method. The class given is ADME, organism-based, Mesocricetus auratus. Also on record: dose 100 mg/kg, route oral. The settings on record: in vivo. A digest of the protocol:
as §1

The subject of series [6] is Hamster. Nature of the series: Increase in ABCA1 gene expression in Bio F1B hamster intestine at 10 to 100 mg/kg, po. In kind it is functional, organism-based. The settings on record: Cricetinae.
Series [7] concerns Hamster. The series is described as follows: Increase in ABCA1 gene expression in Bio F1B hamster intestine at 10 mg/kg, po. In kind it is functional, Cricetinae.
The subject of series [8] is Hamster. The series is described as follows: Increase in ABCA1 gene expression in Bio F1B hamster intestine at 30 mg/kg, po. In kind it is functional, Cricetinae. The essentials:
(§2)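 Bio F1B hamsters were fed a high-fat, high-cholesterol diet and dosed orally. Gene expression was measured in intestine (ABCA1, ABCG5, ABCG8) and in peripheral blood (ABCA1).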

For series [9], the system named is Hamster. The series is described as follows: Increase in ABCA1 gene expression in Bio F1B hamster peripheral blood at 100 mg/kg, po. The class given is functional, Cricetinae. A digest of the protocol: as §2
The subject of series [10] is Hamster. Nature of the series: Hypolipidemic effect in Bio F1B hamster fed with high fat and cholesterol diet assessed as total cholesterol level at 100 mg/kg, po relative to control. The class given is functional, Cricetinae.
Series [11] deals with Hamster. The series is described as follows: Hypolipidemic effect in Bio F1B hamster fed with high fat and cholesterol diet assessed as HDL-cholesterol level at 30 mg/kg, po relative to control. In kind it is functional, Cricetinae.
The subject of series [12] is Hamster. Nature of the series: Hypolipidemic effect in Bio F1B hamster fed with high fat and cholesterol diet assessed as HDL-cholesterol level at 100 mg/kg, po relative to control. The class given is functional, Cricetinae.
For series [13], the system named is Hamster. Nature of the series: Hypolipidemic effect in Bio F1B hamster fed with high fat and cholesterol diet assessed as LDL-cholesterol level at 10 mg/kg, po relative to control. In kind it is functional, Cricetinae.

Molecules are shown by their SMILES.

In [1], `CCCc1cc(C(O)(C(F)(F)F)C(F)(F)F)cc(CCC)c1OCCCCN1C(=O)NC(C)(c2ccc(OC(C)C)cc2)C1=O` (stereo not drawn) came in with a concentration at 2 h of 320 nM. Moreover, the concentration at 24 h in series [2] turned out to be 100 nM. Moreover, the Cp in series [3] was 202 ng/mL; in series [4], 641 ng/mL. Also, the Cmax in [5] came out at 600 nM. In addition, the Activity result with Hamster [6] was “Dose-dependent effect”; in the series with Hamster [10] it was 53%; with Hamster [11], 92%; with Hamster [12], 75%; in the series on Hamster [13] it was 94%. In addition, the “fold change (FC)” value with Hamster [7] was found to be 2.1; with Hamster [8], 4; in the series on Hamster [9], 1.
